Measurements gathered from unrelated publications.
Protocols differ between the studies behind these lines.
DRD2: D(2) dopamine receptor (DRD2, Homo sapiens, UniProt P14416)
ADORA3: Adenosine receptor A3 (ADORA3, Homo sapiens, UniProt P0DMS8)
AGTR1: Type-1 angiotensin II receptor (AGTR1, Homo sapiens, UniProt P30556)
Blk: Tyrosine-protein kinase Blk (Blk, Mus musculus, UniProt P16277)
PARP16: Protein mono-ADP-ribosyltransferase PARP16 (PARP16, Homo sapiens, UniProt Q8N5Y8)
BRAF V600E: Serine/threonine-protein kinase B-raf (BRAF, Homo sapiens, UniProt P15056, V600E)
NPY1R: Neuropeptide Y receptor type 1 (NPY1R, Homo sapiens, UniProt P25929)

SMILES | target | test | setting | inhibition [%]
CCOc1ccc(N2C(=O)CC(NCCc3ccccc3Cl)C2=O)cc1 (stereo not shown) | DRD2 | enzyme activity, inhibitor | 10 µM | 42.5
CN1CCCn2c1nc1c2c(=O)n(C)c(=O)n1C | ADORA3 | ligand displacement, radioligand | 10 µM, cell membranes | 3
COc1cc(NC(C)=O)c(Cl)cc1C(=O)Nc1nccs1 | AGTR1 | cell-free assay | 10 µM | 4.8
CC(O)c1ccc(-c2ccc(CNCCc3ccc(S(N)(=O)=O)cc3)o2)cc1 (stereo not shown) | DRD2 | enzyme activity, inhibitor | 10 µM | 22.1
C=CCN1CCCn2c1nc1c2c(=O)n(C)c(=O)n1C | ADORA3 | ligand displacement, radioligand | 10 µM, cell membranes | 17
COc1ccc2c(c1)C(=O)N(CCCN1CCN(c3ccccc3OC)CC1)C2 | DRD2 | ligand displacement, radioligand | 10 µM | 85
CCCCn1c(=O)c2[nH]c(C34CC5CC(CC3C5)C4)nc2n(CCCO)c1=O | ADORA3 | ligand displacement, radioligand | 10 µM, cell membranes | 39
C=CCn1c(SCC(=O)NC2=NN(c3ccccc3)C(=O)C2)nnc1-c1cccs1 | DRD2 | enzyme activity, inhibitor | 10 µM | -12.8
O=C(Nc1ccc(S(=O)(=O)N2CCC(Cl)CC2)cc1)c1ccc([N+](=O)[O-])o1 | ADORA3 | ligand displacement, radioligand | 10 µM | 6
CNC(=O)c1cc(Oc2ccc(NC(=O)Nc3ccc(Cl)c(C(F)(F)F)c3)cc2)ccn1 | Blk | enzyme activity, inhibitor | 0.3 µM | -25
NS(=O)(=O)c1ccc(CCNCc2cccc3ccccc23)cc1 | DRD2 | enzyme activity, inhibitor | 10 µM | 42.2
Cn1cnc(Br)c1C1=CN(c2ncnc3[nH]cnc23)CCS1 | Serine/threonine-protein kinase Nek5 (NEK5, Homo sapiens, UniProt Q6P3R8) | enzyme activity, inhibitor, radiometric | 2 µM | 90.4
CNCc1ccc(-c2cc(-c3nc(-c4ccc(S(=O)(=O)C(C)C)cc4)cnc3N)on2)cc1 | Blk | enzyme activity, inhibitor | 0.4 µM | 2
[N-]=[N+]=N[C@@H](CC(=O)NO)Cc1ccc2ccccc2c1 | Endoplasmic reticulum aminopeptidase 2 (ERAP2, Homo sapiens, UniProt Q6P179) | enzyme activity, inhibitor, fluorescence | 300 µM | 24
O=C1NCCCc2c(O)cccc21 | PARP16 | enzyme activity, inhibitor | 10 µM | 0
CCCC(C)N1CCCn2c1nc1c2c(=O)n(C)c(=O)n1C (stereo not shown) | ADORA3 | ligand displacement, radioligand | 10 µM, cell membranes | 17
NC(=S)NN=C(CS(=O)(=O)c1ccccc1)c1ccc(F)cc1 | BRAF V600E | enzyme activity, inhibitor, ATP luminescence | 10 nM | 34
Cc1ccc(Nc2nccc(N(C)c3ccc4c(C)n(C)nc4c3)n2)cc1S(N)(=O)=O | Dual specificity mitogen-activated protein kinase kinase 4 (Map2k4, Mus musculus, UniProt P47809) | enzyme activity, inhibitor | 0.3 µM | 11
CCC(C)N1CCCn2c1nc1c2c(=O)n(C)c(=O)n1C (stereo not shown) | ADORA3 | ligand displacement, radioligand | 10 µM, cell membranes | 14
Cc1ccc(C(CS(=O)(=O)c2ccccc2)=NNC2=NC(=O)C(=NNc3ccc([N+](=O)[O-])cc3)S2)cc1 | BRAF V600E | enzyme activity, inhibitor, ATP luminescence | 0.1 µM | 49
CN(C)C(=O)N[C@H]1CC[C@H](CCN2CCN(c3cccc(Cl)c3Cl)CC2)CC1 | DRD2 | cell-free assay | 10 µM | 101
CS(=O)(=O)Nc1cccc(-c2csc(NC(=O)CSc3nc4nccnc4c(=O)n3CCc3ccccc3)n2)c1 | Phosphatidylinositol 4-kinase type 2-alpha (PI4K2A, Homo sapiens, UniProt Q9BTU6) | enzyme activity, inhibitor | 10 µM | 0
Cc1ccc(C(CS(=O)(=O)c2ccccc2)=NNC2=NC(=O)C(=NNc3ccccc3)S2)cc1 | BRAF V600E | enzyme activity, inhibitor, ATP luminescence | 10 nM | 32

SMILES | target | test | setting | inhibition [%]
CC(=O)N[C@H]1CSSC[C@@H](C(=O)N[C@@H](Cc2c[nH]c3ccccc23)C(N)=O)NC(=O)[C@@H](Cc2ccccc2)NC(=O)[C@H](CCCNC(=N)N)NC1=O | Melanocortin receptor 3 (MC3R, Homo sapiens, UniProt P41968) | ligand displacement, radioligand | 10 µM, 40 min | 45
COc1cc2c3c(c1OC)-c1cc4c(cc1CC3N(C)CC2)OCO4 (racemic) | 5-hydroxytryptamine receptor 1E (HTR1E, Homo sapiens, UniProt P28566) | ligand displacement, radioligand | 10 µM | 62
CC(C)CC(C)N1CCCn2c1nc1c2c(=O)n(C)c(=O)n1C (stereo not shown) | ADORA3 | ligand displacement, radioligand | 10 µM, cell membranes | 22
CCN(CC)CCNC(=O)c1c(C)[nH]c(/C=C2\C(=O)Nc3ccc(F)cc32)c1C | Blk | enzyme activity, inhibitor | 0.3 µM | 36
Cc1ccc(C(CS(=O)(=O)c2ccccc2)=NN=C2N=C(c3ccc(Br)cc3)CS2)cc1 | BRAF V600E | enzyme activity, inhibitor, ATP luminescence | 10 nM | 43
CCC(=O)c1ccc(OCC(O)CN2CCN(S(=O)(=O)N3CCCCC3)CC2)cc1 (stereo not shown) | DRD2 | enzyme activity, inhibitor | 10 µM | 6.8
CCOCCNC(=O)NC12CC3CC(CC(C3)C1)C2 | ephB (Mycobacterium tuberculosis, UniProt I6YC03) | enzyme activity, inhibitor | 10 nM | 8.7
COCCOc1ccc(N2CCN(CCn3ncc4c3nc(N)n3nc(-c5ccco5)nc43)CC2)cc1 | ADORA3 | ligand displacement, radioligand | 10 µM, cell membranes | 35
CCN(Cc1ccccc1C(F)(F)F)C(=O)C1CCN(S(=O)(=O)c2ccc3[nH]ncc3c2)CC1 | ADORA3 | ligand displacement, radioligand | 10 µM | 14
O=C(CCN1CCC(O)(c2ccc(F)cc2)C1)c1ccc2c(c1)OCCO2 (stereo not shown) | DRD2 | enzyme activity, inhibitor | 10 µM | 41.3
O=C1CCCc2c(O)cccc2N1 | PARP16 | enzyme activity, inhibitor | 10 µM | 0
Cc1ccc(C(CS(=O)(=O)c2ccccc2)=NNc2nc(-c3ccc(OCCCCOc4ccc(-c5csc(NN=C(CS(=O)(=O)c6ccccc6)c6ccc(C)cc6)n5)cc4)cc3)cs2)cc1 | BRAF V600E | enzyme activity, inhibitor, ATP luminescence | 0.1 µM | 57
O=C(c1ccc(F)cc1)N(Cc1ccccc1)C1CCCCC1 | NPY1R | cell-free assay | 10 µM | -9
Cc1ccc(C(CS(=O)(=O)c2ccccc2)=NNc2nc(C)c(N=Nc3cccc(C)c3)s2)cc1 | BRAF V600E | enzyme activity, inhibitor, ATP luminescence | 0.1 µM | 63
OC(CNCc1cccc(Oc2nnnn2-c2ccccc2)c1)c1ccccc1 (stereo not shown) | DRD2 | enzyme activity, inhibitor | 10 µM | 35.6
CN(C)C1CCN(CC#Cc2nn(C3CCCC3)c3nc(NCc4ccccc4)ncc23)C1 (stereo not shown) | Mitogen-activated protein kinase 8 (MAPK8, Homo sapiens, UniProt P45983) | enzyme activity, inhibitor, FRET | 10 µM | 8
Oc1cccc(Nc2nc(-c3ccc(F)cc3F)cs2)c1 | AGTR1 | cell-free assay | 10 µM | -7.2
Cc1ccc(N=Nc2sc(NN=C(CS(=O)(=O)c3ccccc3)c3ccc(C)cc3)nc2C)cc1 | BRAF V600E | enzyme activity, inhibitor, ATP luminescence | 0.1 µM | 48
Cc1ccc(CNC(=O)[C@H](CCc2ccccc2)NC(=O)[C@H](CCc2ccccc2)NC(=O)[C@H](CCc2ccccc2)NC(=O)c2cnc(C)cn2)cc1 | Neutrophil elastase (ELANE, Homo sapiens, UniProt P08246) | enzyme activity, inhibitor | 100 µM | -8
CC(C)N1CCCn2c1nc1c2c(=O)n(C)c(=O)n1C | ADORA3 | ligand displacement, radioligand | 10 µM, cell membranes | 8
O=C1N=C(N2CCCCN2)S/C1=C\c1ccc(F)cc1O | NPY1R | ligand displacement, radioligand | 10 µM | < 10
O=C(c1ccc(Cl)cc1)N(Cc1ccccc1)C1CCCCC1 | AGTR1 | cell-free assay | 10 µM | -0.9
COc1ccc(-c2csc(NN=C(CS(=O)(=O)c3ccccc3)c3ccc(F)cc3)n2)cc1 | BRAF V600E | enzyme activity, inhibitor, ATP luminescence | 0.1 µM | 51
